Experiments:
[1] = system: Human immunodeficiency virus 1; assay: Antiviral activity against HIV1 isolate 200 harboring reverse transcriptase M41L/L210W/T215Y mutant gene by phenosense assay relative to wild type; assay type: functional
Summary of the method: (§1)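 Recombinant-virus PhenoSense HIV assay run on a panel of 30 NRTI-resistant HIV-1 mutants and two wild-type viruses. Each virus is tested across increasing drug concentrations to give an inhibition curve and EC50. Fold change is the test recombinant EC50 divided by the EC50 of the drug-sensitive wild-type reference virus.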

[2] = system: Human immunodeficiency virus 1; assay: Antiviral activity against HIV1 isolate 063 harboring reverse transcriptase M41L/D67N/K70R/M184V/L210W/T215Y/K219E mutant gene by phenosense assay; assay type: functional, organism-based; conditions: Human immunodeficiency virus 1, isolate 063; summary of the method: as §1
[3] = system: Human immunodeficiency virus 1; assay: Antiviral activity against HIV1 isolate 071 harboring reverse transcriptase 65R/S68N/184V mutant gene by phenosense assay; assay type: functional, organism-based; conditions: Human immunodeficiency virus 1, isolate 071; summary of the method: as §1
[4] = system: Human immunodeficiency virus 1; assay: Antiviral activity against HIV1 isolate 192 harboring reverse transcriptase M41L/T215Y mutant gene by phenosense assay relative to wild type; assay type: functional; summary of the method: as §1
[5] = system: Human immunodeficiency virus 1; assay: Antiviral activity against HIV1 isolate 070 harboring reverse transcriptase 65R/S68G mutant gene by phenosense assay; assay type: functional, organism-based; conditions: Human immunodeficiency virus 1, isolate 070; summary of the method: as §1
[6] = system: Human immunodeficiency virus 1; assay: Antiviral activity against HIV1 isolate 203 harboring reverse transcriptase M41L/L210W/T215Y/M184V mutant gene by phenosense assay; assay type: functional, organism-based; conditions: Human immunodeficiency virus 1, isolate 203
Summary of the method: (§2)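 PhenoSense HIV recombinant virus assay: patient-derived HIV-1 with major NRTI resistance mutations tested against increasing drug concentrations to give inhibition curves. EC50 is the concentration giving 50% inhibition. Fold change is the test recombinant EC50 divided by the EC50 of a drug-sensitive wild-type reference virus. Panel of 30 NRTI-resistant isolates plus two wild-type viruses.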

[7] = system: Human immunodeficiency virus 1; assay: Antiviral activity against HIV1 isolate 153 harboring reverse transcriptase L74V mutant gene by phenosense assay relative to wild type; assay type: functional; summary of the method: as §1
[8] = system: Human immunodeficiency virus 1; assay: Antiviral activity against HIV1 isolate 162 harboring reverse transcriptase A62V/V75I/F77L/Y115F/F116Y/Q151M/M184V mutant gene by phenosense assay relative to wild type; assay type: functional; summary of the method: as §1
[9] = system: Human immunodeficiency virus 1; assay: Antiviral activity against HIV1 isolate 058 harboring reverse transcriptase M41L/D67N/K70R/L210W/T215F/K219Q mutant gene by phenosense assay; assay type: functional, organism-based; conditions: Human immunodeficiency virus 1, isolate 058; summary of the method: as §1
[10] = system: Human immunodeficiency virus 1; assay: Antiviral activity against HIV1 isolate 180 harboring reverse transcriptase K65R mutant gene obtained as site-directed mutant of NL4-3 by phenosense assay relative to wild type; assay type: functional; summary of the method: as §1
[11] = system: Human immunodeficiency virus 1; assay: Antiviral activity against HIV1 isolate 215 harboring reverse transcriptase D67N/K70E mutant gene by phenosense assay; assay type: functional, organism-based; conditions: Human immunodeficiency virus 1, isolate 215; summary of the method: as §2
[12] = system: Human immunodeficiency virus 1; assay: Antiviral activity against HIV1 isolate 069 harboring reverse transcriptase D67E/T69SSG/V75M/M184V/L210W/T215Y mutant gene by phenosense assay relative to wild type; assay type: functional; summary of the method: as §1
[13] = system: Human immunodeficiency virus 1; assay: Antiviral activity against HIV1 isolate 201 harboring reverse transcriptase M41L/L210W/T215Y mutant gene by phenosense assay; assay type: functional, organism-based; conditions: Human immunodeficiency virus 1, isolate 201; summary of the method: as §1
[14] = system: Human immunodeficiency virus 1; assay: Antiviral activity against HIV1 isolate 185 harboring reverse transcriptase T215Y mutant gene by phenosense assay relative to wild type; assay type: functional; summary of the method: as §1
[15] = system: Human immunodeficiency virus 1; assay: Antiviral activity against HIV1 isolate 206 harboring reverse transcriptase D67N/K70R mutant gene by phenosense assay; assay type: functional, organism-based; conditions: Human immunodeficiency virus 1, isolate 206; summary of the method: as §2
[16] = system: Human immunodeficiency virus 1; assay: Antiviral activity against HIV1 isolate 200 harboring reverse transcriptase M41L/L210W/T215Y mutant gene by phenosense assay; assay type: functional, organism-based; conditions: Human immunodeficiency virus 1, isolate 200; summary of the method: as §1
[17] = system: Human immunodeficiency virus 1; assay: Antiviral activity against HIV1 isolate 174 harboring reverse transcriptase M184V mutant gene obtained as site-directed mutant of NL4-3 by phenosense assay; assay type: functional, organism-based; conditions: Human immunodeficiency virus 1, isolate 174; summary of the method: as §1
[18] = system: Human immunodeficiency virus 1; assay: Antiviral activity against HIV1 isolate 204 harboring reverse transcriptase M41L/L210W/T215Y/M184V mutant gene by phenosense assay relative to wild type; assay type: functional; summary of the method: as §2
[19] = system: Human immunodeficiency virus 1; assay: Antiviral activity against HIV1 isolate 070 harboring reverse transcriptase 65R/S68G mutant gene by phenosense assay relative to wild type; assay type: functional; summary of the method: as §1
[20] = system: Human immunodeficiency virus 1; assay: Antiviral activity against HIV1 isolate 066 harboring reverse transcriptase 184V mutant gene by phenosense assay; assay type: functional, organism-based; conditions: Human immunodeficiency virus 1, isolate 066; summary of the method: as §1
[21] = system: Human immunodeficiency virus 1; assay: Antiviral activity against HIV1 isolate 188 harboring reverse transcriptase T215Y/M184V mutant gene by phenosense assay; assay type: functional, organism-based; conditions: Human immunodeficiency virus 1, isolate 188; summary of the method: as §1
[22] = system: Human immunodeficiency virus 1; assay: Antiviral activity against HIV1 isolate 174 harboring reverse transcriptase M184V mutant gene obtained as site-directed mutant of NL4-3 by phenosense assay relative to wild type; assay type: functional; summary of the method: as §1
[23] = system: Human immunodeficiency virus 1; assay: Antiviral activity against HIV1 isolate 160 harboring reverse transcriptase S68G/V75(I/T)/F77L/Y115F/F116Y /Q151M mutant gene by phenosense assay; assay type: functional, organism-based; conditions: Human immunodeficiency virus 1, isolate 160; summary of the method: as §1
[24] = system: Human immunodeficiency virus 1; assay: Antiviral activity against HIV1 isolate 204 harboring reverse transcriptase M41L/L210W/T215Y/M184V mutant gene by phenosense assay; assay type: functional, organism-based; conditions: Human immunodeficiency virus 1, isolate 204; summary of the method: as §2
[25] = system: Human immunodeficiency virus 1; assay: Antiviral activity against HIV1 isolate 166 harboring reverse transcriptase L74V mutant gene obtained as site-directed mutant of NL4-3 by phenosense assay relative to wild type; assay type: functional; summary of the method: as §1
[26] = system: Human immunodeficiency virus 1; assay: Antiviral activity against HIV1 isolate 058 harboring reverse transcriptase M41L/D67N/K70R/L210W/T215F/K219Q mutant gene by phenosense assay relative to wild type; assay type: functional; summary of the method: as §1
[27] = system: Human immunodeficiency virus 1; assay: Antiviral activity against HIV1 8415-2 harboring reverse transcriptase 65R/184V mutant gene infected in human PBMC by ELISA; assay type: functional, organism-based; conditions: Human immunodeficiency virus 1, 8415-2
Summary of the method: (§3)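 Fresh PBMCs pooled from at least two HIV- and HBV-seronegative donors, stimulated with PHA 4 μg/ml for 48–72 h and kept in rhIL-2 20 U/ml. Seeded at 5 × 10^4 cells/well and infected with RT-mutant HIV-1 clones at MOI ~0.1. Nine compound concentrations, triplicate wells, 7-day incubation. EC50 reported as mean ± SD of one to three independent experiments.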

[28] = system: Human immunodeficiency virus 1; assay: Antiviral activity against HIV1 1617-1 harboring reverse transcriptase 69K/70G/75I/77L/116Y/151M/184V mutant gene infected in human PBMC by ELISA; assay type: functional, organism-based; conditions: Human immunodeficiency virus 1, 1617-1; summary of the method: as §3
[29] = system: Human immunodeficiency virus 1; assay: Antiviral activity against HIV1 52534-2 harboring reverse transcriptase 41L//74V/210W/215Y/184V/69SSS mutant gene infected in human PBMC by ELISA; assay type: functional, organism-based; conditions: Human immunodeficiency virus 1, 52534-2; summary of the method: as §3
[30] = system: Human immunodeficiency virus 1; assay: Antiviral activity against HIV1 7303-3 harboring reverse transcriptase 41L/44D/67N/69D/118I/210W/215Y mutant gene infected in human PBMC by ELISA; assay type: functional, organism-based; conditions: Human immunodeficiency virus 1, 7303-3; summary of the method: as §3
[31] = system: Human immunodeficiency virus 1; assay: Antiviral activity against HIV1 7324-1 harboring reverse transcriptase 41L/67N/69N/70R/215F/219E mutant gene infected in human PBMC by ELISA; assay type: functional, organism-based; conditions: Human immunodeficiency virus 1, 7324-1; summary of the method: as §3
[32] = system: Human immunodeficiency virus 1; assay: Antiviral activity against HIV1 4755-5 harboring reverse transcriptase 41L/44D/67N/69D/118I/210W/215Y/184V mutant gene infected in human PBMC by ELISA; assay type: functional, organism-based; conditions: Human immunodeficiency virus 1, 4755-5; summary of the method: as §3

| Structure (SMILES) | fold change (FC) [1] | EC50 [2] [nM] | EC50 [3] [nM] | fold change (FC) [4] | EC50 [5] [nM] | EC50 [6] [nM] | fold change (FC) [7] | fold change (FC) [8] | EC50 [9] [nM] | fold change (FC) [10] | EC50 [11] [nM] | fold change (FC) [12] | EC50 [13] [nM] | fold change (FC) [14] | EC50 [15] [nM] | EC50 [16] [nM] | EC50 [17] [nM] | fold change (FC) [18] | fold change (FC) [19] | EC50 [20] [nM] | also measured |
| --- | --- | --- | --- | --- | --- | --- | --- | --- | --- | --- | --- | --- | --- | --- | --- | --- | --- | --- | --- | --- | --- |
| Nc1ccn([C@@H]2CS[C@H](CO)O2)c(=O)n1 [LAMIVUDINE] | 2.7 | > 300000 | > 300000 | 2 | 71000 | > 300000 | 1.9 | >80 | 14000 | 12 | 11000 | >80 | 5900 | 1.6 | 8100 | 10300 | > 300000 | >80 | 19 | > 300000 | EC50 [21]: > 300000 nM; fold change (FC) [22]: >80; EC50 [23]: 90000 nM; EC50 [24]: > 300000 nM; fold change (FC) [25]: 1.6; fold change (FC) [26]: 3.7 |
| Cc1cn([C@H]2C=C[C@@H](CO)O2)c(=O)[nH]c1=O [STAVUDINE] | 2.1 | 1400 | 590 | 1.4 | 770 | 880 | 1 | 7.1 | 2200 | 1.4 | 560 | 11 | 1100 | 1.4 | 780 | 1200 | 400 | 1.8 | 1.3 | 460 | EC50 [21]: 650 nM; fold change (FC) [22]: 0.68; EC50 [23]: 5500 nM; EC50 [24]: 1100 nM; fold change (FC) [25]: 1.1; fold change (FC) [26]: 3.7 |
| C[C@H](Cn1cnc2c(N)ncnc21)OCP(=O)(O)O [TENOFOVIR ANHYDROUS] | 2.8 | 1700 | 940 | 1.8 | 1300 | 750 | 0.62 | 1.4 | 2700 | 2 | 740 | 4.7 | 2300 | 2.4 | 2000 | 2200 | 410 | 1 | 1.7 | 530 | EC50 [27]: 1000 nM; EC50 [28]: > 6500 nM; EC50 [29]: > 6500 nM; EC50 [30]: > 8500 nM; EC50 [21]: 620 nM; fold change (FC) [22]: 0.54; EC50 [31]: 6500 nM; EC50 [23]: 1700 nM; EC50 [24]: 790 nM; fold change (FC) [25]: 0.69; EC50 [32]: 5400 nM; fold change (FC) [26]: 3.5 |
| CCCCCCCCCCCCCCCCOCCCOP(=O)(O)CO[C@H](C)Cn1cnc2c(N)ncnc21 [TENOFOVIR EXALIDEX] | 3.2 | 5.2 | 2.7 | 2.1 | 3.6 | 1.9 | 0.66 | 1.6 | 8.5 | 2.6 | 2.1 | 6.1 | 6.6 | 2.7 | 5.6 | 6 | 1.2 | 1.4 | 1.9 | 1.4 | EC50 [27]: 1.8 nM; EC50 [28]: 5 nM; EC50 [29]: 9 nM; EC50 [30]: 19 nM; EC50 [21]: 1.7 nM; fold change (FC) [22]: 0.62; EC50 [31]: 3.8 nM; EC50 [23]: 3.7 nM; EC50 [24]: 2.5 nM; fold change (FC) [25]: 0.8; EC50 [32]: 3.1 nM; fold change (FC) [26]: 4.6 |

Reference: ChEMBL document CHEMBL1629690, “Development of hexadecyloxypropyl tenofovir (CMX157) for treatment of infection caused by wild-type and nucleoside/nucleotide-resistant HIV” (Antimicrob Agents Chemother, 2010)
